Compounds with a hit are over-represented: about 1.9% of the library has one in this group of screens.
ABHD5-PLIN5 inh: ABHD5-PLIN5 protein interaction inhibition. Split G. princeps luciferase complementation, luminescence, 4 h. inhibition, % at 4 µM. 360,000 tested, 0.78% active. AID 602281;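 active = inhibition above the mean inhibition across every tested compound plus 3 SD, cut at about 22% in these data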;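 note: 0% = DMSO only wells and the 100% control is not disclosed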
Rin1-Abl PPI inh: human Rin1-Abl interaction inhibition; inhibition, % at 7.35 µM; AID 588664; 360,000 tested, 0.4% active; TR-FRET Rin1/Abl binding, biochemical; in the data active = inhibition above about 5%, passing the limit was not always enough
NadD block: blocks S. aureus nicotinate mononucleotide adenylyltransferase; purified NadD enzyme, colorimetric absorbance read-out; inhibition, % at 20 µM; 360,000 tested, 0.78% active; in the data active = inhibition above about 26%
XiGFP reactiv: reactivates the inactive X chromosome in mouse fibroblasts. activation, % at 7.58 µM. 360,000 tested, 0.055% active. XiGFP mouse fibroblasts, % GFP-positive cells imaging, 3 d; cells co-treated with 5-aza-dC sensitizer; scaled so ellipticine positive control = 100%;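 active = mean normalized replicate activation at least 10% and every replicate at or above 10%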;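 note: 0% = median of on-plate neutral control wells and 100% = ellipticine 6 µM median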
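assay system = SV40-immortalized XiGFP fibroblast cells, line 68-5-11 | buffer or medium = DMEM plus 5-aza-dC sensitizer | doses = single-point pinned compound dosing | times = 3-day compound exposure, then 15 min fixation at room temperature | benchmarks = positive control ellipticine, 6 µM final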
Rpn11 block: inhibitors of human proteasome Rpn11. 360,000 tested, 0.59% active. AID 588493. O00487. human 26S proteasome, Ub4-pepOG fluorescence polarization; 20S core pre-blocked with epoxomicin. inhibition, % at 20 µM;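 active = inhibition at 20 µM, scaled to each plate's controls, above about 33%, limit read from the data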
Rpn11 confirm: confirmation of human proteasome Rpn11 inhibitors. inhibition, % at 20 µM. 1,900 tested, 29% active. shares compounds with Rpn11 block. purified human 26S proteasome, Ub4-pepOG fluorescence polarization; proteasome pretreated with epoxomicin
MMP-2 counter: MMP-2 (human) inhibition counter-screen; shares compounds with Rpn11 block; recombinant MMP-2, FRET peptide cleavage fluorescence; inhibition, % at 20 µM; 1,900 tested, 4% active;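 note: human MMP-2 activated beforehand with APMA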
Thrombin inh: thrombin (bovine) inhibition counter-screen. inhibition, % at 20 µM. bovine thrombin cleavage of Ub4-pepOG, fluorescence polarization. 1,900 tested, 13% active. shares compounds with Rpn11 block;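 active = mean inhibition at least 40% at 20 µM, or signal 3 deviations below plate average, so some actives read negative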;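 note: plate controls were thrombin with DMSO for no effect and buffer wells lacking thrombin for full effect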
NadD conf: NadD (S. aureus) inhibition, single concentration confirmation. shares compounds with NadD block. purified S. aureus NadD, colorimetric enzyme assay. inhibition, % at 20 µM. 2,000 tested, 13% active. AID 624309; in the data active = inhibition mostly above about 42%, no sharp cut-off; inactive = mostly below about 42%
Numbers without * were called inactive. Cut-off read from the data, not from the text of the source, unless noted: active = inhibition above about 40%; inactive = the rest.

COc1ccc(-n2c(C)cc(/C=C3\SC(=O)NC3=O)c2C)cc1 was read as ABHD5-PLIN5 inh 8.2, Rin1-Abl PPI inh -0.6, NadD block 5.2, XiGFP reactiv 0.1 and Rpn11 block 5.6.
For Nc1nc(SCc2ccc(Cl)cc2Cl)nc2nc3c(cc12)CCCC3 the results were ABHD5-PLIN5 inh -11.4, Rin1-Abl PPI inh -2.6, NadD block 36.4*, XiGFP reactiv -0.1, Rpn11 block 42.1*, Rpn11 confirm 46.4*, MMP-2 counter 2.0, Thrombin inh -25.3 and NadD conf 15.7.
`CCN(CC)CCOC(=O)c1ccc(N/C=C(/C#N)c2nc(-c3ccc(OC)cc3)cs2)cc1` gave ABHD5-PLIN5 inh 11.2, Rin1-Abl PPI inh -2.7, NadD block 31.6*, XiGFP reactiv 0.0, Rpn11 block 59.2*, Rpn11 confirm 55.0*, MMP-2 counter -143.5, Thrombin inh 76.7* and NadD conf -7.5.
Screening Oc1ccc(F)c2cccnc12 returned ABHD5-PLIN5 inh -9.3, Rin1-Abl PPI inh 3.2, NadD block 4.1, XiGFP reactiv 0.0 and Rpn11 block 0.5.
For CC1(C)CC(=O)C(C=NCC2CCN(C(=O)Cc3ccccc3)CC2)=C(O)C1 the results were ABHD5-PLIN5 inh 0.0, Rin1-Abl PPI inh -4.2, NadD block 35.9*, XiGFP reactiv 0.1, Rpn11 block 137.4*, Rpn11 confirm 93.1*, MMP-2 counter 2.9, Thrombin inh -8.4 and NadD conf 3.9.
For C#CCn1c(=NC(=O)c2cc(-c3cccs3)nc3ccccc23)sc2cc(S(N)(=O)=O)ccc21 the results were ABHD5-PLIN5 inh -3.8, Rin1-Abl PPI inh 0.2, NadD block 53.3*, XiGFP reactiv 0.5, Rpn11 block 69.8*, Rpn11 confirm 22.8, MMP-2 counter -13.8, Thrombin inh 9.1 and NadD conf 54.8*.
Screening C[C@@H]1CN(C)C(=O)Cc2cc(N(C)C)ccc2O[C@H]1CN(C)C returned XiGFP reactiv 0.4.
Screening COc1ccc(/C=C2\Sc3ccc(C(=O)NCCN4CCCCCC4)cc3N(C)C2=O)cc1 returned ABHD5-PLIN5 inh 15.5, Rin1-Abl PPI inh -1.5, NadD block 47.1*, XiGFP reactiv 0.2, Rpn11 block 41.9*, Rpn11 confirm 39.8, MMP-2 counter -81.6, Thrombin inh 30.8 and NadD conf 7.8.
`Nc1cc2nc[nH]c2cc1N` gave ABHD5-PLIN5 inh -7.3, Rin1-Abl PPI inh -2.5, NadD block 38.8*, XiGFP reactiv 0.0, Rpn11 block 45.4*, Rpn11 confirm -19.3, MMP-2 counter 3.4, Thrombin inh -29.2 and NadD conf 37.4.
`C[C@@H](NC(=O)C[C@H]1C=C[C@@H](NC(=O)C2CCC2)[C@H](CO)O1)c1ccccc1` gave XiGFP reactiv -0.8.
`O=C(Cc1cccc2ccccc12)Nc1ccc(-c2cc3ccccc3oc2=O)cc1` gave ABHD5-PLIN5 inh -1.5, Rin1-Abl PPI inh -8.1, NadD block 31.5*, Rpn11 block 43.3*, Rpn11 confirm 10.4, MMP-2 counter -9.5, Thrombin inh -7.1 and NadD conf 13.5.
For CCOC(=O)Cc1csc(NC(=O)c2sc3nc4c(C)cc(C)cc4cc3c2N)n1 the results were ABHD5-PLIN5 inh -16.6, Rin1-Abl PPI inh -4.4, NadD block 40.4*, Rpn11 block 47.6*, Rpn11 confirm 24.4, MMP-2 counter -17.1, Thrombin inh -1.6 and NadD conf 2.3.
COc1ccc(C(=O)O)cc1NC(=S)NC(=O)c1ccc(-c2ccc(Cl)cc2)o1 was read as ABHD5-PLIN5 inh -0.4, Rin1-Abl PPI inh -1.3, NadD block 25.1, XiGFP reactiv 0.0 and Rpn11 block 4.7.

High-throughput results (PubChem)
